ChEMBL document CHEMBL4257537, “Design, synthesis, and biological evaluation of m-amidophenol derivatives as a new class of antitubercular agents” (Medchemcomm, 2018)
Values after ≈ are worked out from the molar mass of the structure shown.

How the values were obtained:
Type in all cases: functional
[1] = system: Mycobacterium tuberculosis; test: Antimycobacterial activity against rifampicin-resistant Mycobacterium tuberculosis isolate P103 after 7 days by microplate alamar blue assay; details: isolate P103, 168 h
In short: (§1)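 Each well held a 1/100 culture dilution plus 10-point two-fold DMSO dilutions (top 100 µg/mL, final DMSO 2%). INH and RIF were the positive controls. After 7 days at 37 °C, Tween 80 and alamarBlue were added for 16–24 h. MIC was the lowest concentration preventing the blue-to-pink change.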

[2] = system: Mycobacterium tuberculosis; test: Antimycobacterial activity against rifampicin-resistant Mycobacterium tuberculosis isolate P91 after 7 days by microplate alamar blue assay; details: isolate P91, 168 h; in short: as §1
[3] = system: Mycobacterium tuberculosis; test: Antimycobacterial activity against rifampicin-resistant Mycobacterium tuberculosis isolate R7 after 7 days by microplate alamar blue assay; details: isolate R7, 168 h; in short: as §1
[4] = system: Mycobacterium tuberculosis; test: Antimycobacterial activity against rifampicin/isoniazid/pyrazinamide-resistant Mycobacterium tuberculosis isolate P71 after 7 days by microplate alamar blue assay; details: isolate P71, 168 h; in short: as §1
[5] = system: Mycobacterium tuberculosis; test: Antimycobacterial activity against rifampicin-resistant Mycobacterium tuberculosis isolate P90 after 7 days by microplate alamar blue assay; details: isolate P90, 168 h; in short: as §1
[6] = system: Mycobacterium tuberculosis; test: Antimycobacterial activity against rifampicin-resistant Mycobacterium tuberculosis isolate P98 after 7 days by microplate alamar blue assay; details: isolate P98, 168 h; in short: as §1

Compound	MIC [1] [µg/mL]	MIC [2] [µg/mL]	MIC [3] [µg/mL]	MIC [4] [µg/mL]	MIC [5] [µg/mL]	MIC [6] [µg/mL]
O=C(Nc1cc(O)cc(Cc2ccccc2)c1)C1CCCCC1	0.39 (≈ 1.26 µM)	0.39 (≈ 1.26 µM)	3.12 (≈ 10.1 µM)	> 100	> 100	> 100
O=C(Nc1cc(O)cc(Cc2ccccc2)c1)c1ccccc1	0.39 (≈ 1.29 µM)	0.39 (≈ 1.29 µM)	0.78 (≈ 2.57 µM)	> 100	> 100	> 100
